Data published in ChEMBL document CHEMBL1150828, “Antimalarial, cytotoxic, and antifungal alkaloids from Duguetia hadrantha” (J Nat Prod, 2001).
pIC50: −log10 of the molar value. Converted amounts (≈) assume the structure as drawn. The source made the active and inactive calls. The rule behind the calls is not given here.

How the values were obtained:
[1] = molecular target: Intercellular adhesion molecule (ICAM-1), Integrin alpha-L/beta-2 (Homo sapiens) (UniProt P20701+P05362+P05107); assay: Inhibition of LFA1/ICAM1-mediated aggregation of TPA-stimulated human HL60 cells pretreated 10 mins before TPA challenge measured after 16 hrs of PMA addition by microscopy; format: cell-based; settings: HL-60
Summary of the method: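 HL-60 cells at 1 × 10^6 cells/mL preincubated 10 min with sample, then PMA 10 ng/mL added; plates kept in CO2 incubator and aggregation scored microscopically 16 h after PMA; MIC reported; cytochalasin B, anti-LFA-1 and anti-ICAM-1 antibodies as positive controls.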

Candida albicans = assay: Antifungal activity against Candida albicans B311 after 48 hrs by modified well microplate assay; format: functional, organism-based; settings: B311, 48 h
Summary of the method: (§1)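 ATCC strains (C. albicans B311 #90028, C. neoformans #90113, S. aureus #6535, MRSA #33591) were tested in a modified 96-well microplate protocol. […] Amphotericin B and rifampin served as positive controls and DMSO as the negative control.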

[2] = Selectivity index, ratio of IC50 of african green monkey (Cercopithecus aethiops) Vero cells to IC50 for chloroquine-resistant Plasmodium falciparum W2; format: toxicity, cell-based; settings: read-out: Ratio IC50
Staphylococcus aureus [3] = assay: Antibacterial activity against methicillin-resistant Staphylococcus aureus ATCC 33591 after 48 hrs by modified well microplate assay; format: functional, organism-based; summary of the method: as §1
Plasmodium falciparum [4] = assay: Antimalarial activity after 48 hrs against chloroquine-sensitive Plasmodium falciparum D6 as LDH activity by Makler method; format: functional, organism-based; settings: D6, 48 h
Summary of the method: (§2)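 Parasite lactate dehydrogenase (pLDH) assay adapted from Makler, run in 96-well microplates on two P. falciparum clones, W-2 and D-6 (D-6 chloroquine-sensitive). Chloroquine and artemisinin were positive controls, with DMSO as the vehicle control.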

Staphylococcus aureus [5] = assay: Antibacterial activity against Staphylococcus aureus ATCC 6535 after 48 hrs by modified well microplate assay; format: functional, organism-based; summary of the method: as §1
Cryptococcus neoformans [6] = assay: Antifungal activity against Cryptococcus neoformans ATCC 90113; format: functional
[7] = Specific index, ratio of IC50 for human HL60 cells to MIC for LFA1/ICAM1 mediated aggregation in TPA-stimulated human HL60 cells; format: functional, HL-60
Summary of the method: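 Ratio of XTT IC50 in HL-60 cells (4 h XTT-PMS read after the aggregation assay) to the microscopic aggregation MIC of PMA (10 ng/mL)-stimulated HL-60 cells scored 16 h after PMA.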

SK-MEL = assay: Cytotoxicity against human SK-MEL cells after 2 to 7 days by neutral red assay; format: functional, cell-based
BT-549 = assay: Cytotoxicity against human BT549 cells after 2 to 7 days by neutral red assay; format: functional, cell-based
SK-OV-3 = assay: Cytotoxicity against human SKOV3 cells after 2 to 7 days by neutral red assay; format: functional, cell-based
HL-60 = assay: Cytotoxicity against human HL60 cells after 16 hrs by XTT/PMS assay; settings: HL-60, 16 h
[8] = Selectivity index, ratio of IC50 of african green monkey (Cercopithecus aethiops) Vero cells to IC50 for chloroquine-sensitive Plasmodium falciparum D6; format: toxicity, cell-based; settings: read-out: Ratio IC50
Cryptococcus neoformans [9] = assay: Antifungal activity against Cryptococcus neoformans ATCC 90113 after 48 hrs by modified well microplate assay; format: functional, organism-based; settings: Cryptococcus neoformans, ATCC 90113, 48 h; for IC50: read-out: IC50; summary of the method: as §1
Plasmodium falciparum [10] = assay: Antimalarial activity after 48 hrs against chloroquine-resistant Plasmodium falciparum W2 as LDH activity by Makler method; format: functional, organism-based; settings: W2, 48 h; summary of the method: as §2
KB = assay: Cytotoxicity against human KB cells after 2 to 7 days by neutral red assay; format: functional, cell-based
Plasmodium falciparum [11] = assay: Antimalarial activity against chloroquine-sensitive Plasmodium falciparum D6; format: functional, organism-based
Summary of the method: (§3)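 In vitro antimalarial screen using the parasite lactate dehydrogenase (pLDH) assay, adapted from Makler et al. and run in 96-well microplates. Two P. falciparum clones were tested: W-2 (chloroquine-resistant) and D-6 (chloroquine-sensitive). Chloroquine and artemisinin served as positive controls and DMSO as the vehicle (negative) control. IC50 values were reported.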

Plasmodium falciparum [12] = assay: Antimalarial activity against chloroquine-resistant Plasmodium falciparum W2; format: functional, organism-based; summary of the method: as §3
[13] = Specific index, ratio of IC50 for human HL60 cells to IC50 for LFA1/ICAM1-mediated CFSE-labeled TPA-stimulated human HL60 cell adhesion to ICAM1 expressing human HeLa cells
Summary of the method: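 Index = HL-60 XTT IC50 / adhesion IC50. XTT: HL-60 at 1 × 10^6 cells/mL, sample 10 min, then PMA 10 ng/mL for 16 h; then XTT 1 mg/mL with 25 µM PMS for 4 h at 37 °C, A450 (ref 630). Adhesion: CFSE-labeled HL-60 on confluent HeLa monolayers, PMA 50 ng/mL, 45 min at 37 °C; nonadherent cells washed off, remainder lysed in 1% Triton X-100, fluorescence ex 496/em 519 nm.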

[14] = molecular target: Intercellular adhesion molecule (ICAM-1), Integrin alpha-L/beta-2 (Homo sapiens, UniProt P05107+P05362+P20701); assay: Inhibition of LFA1/ICAM1-mediated CFSE-labeled TPA-stimulated human HL60 cell adhesion to ICAM1 expressing human HeLa cells after 45 mins by fluorescence analysis; format: cell-based
Chain of Intercellular adhesion molecule (ICAM-1), Integrin alpha-L/beta-2 (P20701 whole entry): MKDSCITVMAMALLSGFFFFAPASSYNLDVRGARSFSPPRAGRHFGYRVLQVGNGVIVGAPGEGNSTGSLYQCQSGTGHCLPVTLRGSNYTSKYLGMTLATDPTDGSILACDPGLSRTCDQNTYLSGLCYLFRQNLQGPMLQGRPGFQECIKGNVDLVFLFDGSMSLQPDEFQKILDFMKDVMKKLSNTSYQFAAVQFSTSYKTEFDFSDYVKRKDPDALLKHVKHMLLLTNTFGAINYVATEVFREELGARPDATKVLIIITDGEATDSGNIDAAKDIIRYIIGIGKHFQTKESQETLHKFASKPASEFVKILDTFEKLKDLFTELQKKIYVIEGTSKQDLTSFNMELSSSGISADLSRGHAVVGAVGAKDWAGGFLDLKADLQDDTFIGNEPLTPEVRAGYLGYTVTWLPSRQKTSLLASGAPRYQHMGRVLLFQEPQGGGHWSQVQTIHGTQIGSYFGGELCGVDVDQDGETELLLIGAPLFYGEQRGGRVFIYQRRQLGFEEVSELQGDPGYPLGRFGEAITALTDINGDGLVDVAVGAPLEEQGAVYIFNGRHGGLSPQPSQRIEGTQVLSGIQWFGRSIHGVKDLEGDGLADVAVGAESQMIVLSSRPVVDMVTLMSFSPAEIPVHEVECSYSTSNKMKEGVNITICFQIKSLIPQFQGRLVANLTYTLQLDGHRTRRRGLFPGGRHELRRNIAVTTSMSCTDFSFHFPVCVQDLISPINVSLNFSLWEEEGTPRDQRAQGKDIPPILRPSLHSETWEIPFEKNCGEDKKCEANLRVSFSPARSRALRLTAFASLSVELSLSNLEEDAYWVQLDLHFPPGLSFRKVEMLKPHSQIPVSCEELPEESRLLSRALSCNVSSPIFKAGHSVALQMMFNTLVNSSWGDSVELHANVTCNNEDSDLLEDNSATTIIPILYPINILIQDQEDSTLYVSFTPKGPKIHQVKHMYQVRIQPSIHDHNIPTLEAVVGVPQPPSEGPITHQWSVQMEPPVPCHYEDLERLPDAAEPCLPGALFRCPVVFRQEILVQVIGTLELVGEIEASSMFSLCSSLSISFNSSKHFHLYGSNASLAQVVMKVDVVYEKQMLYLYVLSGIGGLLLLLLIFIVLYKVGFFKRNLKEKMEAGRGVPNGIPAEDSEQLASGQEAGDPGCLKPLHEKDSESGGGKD
Chain of Intercellular adhesion molecule (ICAM-1), Integrin alpha-L/beta-2 (P05362 whole entry): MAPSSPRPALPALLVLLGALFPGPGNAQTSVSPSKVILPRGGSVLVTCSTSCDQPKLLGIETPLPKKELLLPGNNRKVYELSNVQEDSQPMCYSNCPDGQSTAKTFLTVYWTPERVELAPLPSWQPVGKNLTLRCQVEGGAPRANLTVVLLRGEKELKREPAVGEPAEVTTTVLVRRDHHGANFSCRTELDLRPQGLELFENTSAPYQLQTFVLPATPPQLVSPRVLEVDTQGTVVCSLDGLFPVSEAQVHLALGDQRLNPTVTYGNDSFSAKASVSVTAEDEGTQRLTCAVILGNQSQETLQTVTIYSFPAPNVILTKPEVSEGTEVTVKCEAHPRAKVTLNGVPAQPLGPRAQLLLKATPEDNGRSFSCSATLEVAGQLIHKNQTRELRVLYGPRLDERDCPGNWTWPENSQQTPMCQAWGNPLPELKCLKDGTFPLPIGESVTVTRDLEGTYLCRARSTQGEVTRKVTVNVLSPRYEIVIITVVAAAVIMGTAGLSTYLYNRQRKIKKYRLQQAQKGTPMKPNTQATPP
Chain of Intercellular adhesion molecule (ICAM-1), Integrin alpha-L/beta-2 (P05107 whole entry): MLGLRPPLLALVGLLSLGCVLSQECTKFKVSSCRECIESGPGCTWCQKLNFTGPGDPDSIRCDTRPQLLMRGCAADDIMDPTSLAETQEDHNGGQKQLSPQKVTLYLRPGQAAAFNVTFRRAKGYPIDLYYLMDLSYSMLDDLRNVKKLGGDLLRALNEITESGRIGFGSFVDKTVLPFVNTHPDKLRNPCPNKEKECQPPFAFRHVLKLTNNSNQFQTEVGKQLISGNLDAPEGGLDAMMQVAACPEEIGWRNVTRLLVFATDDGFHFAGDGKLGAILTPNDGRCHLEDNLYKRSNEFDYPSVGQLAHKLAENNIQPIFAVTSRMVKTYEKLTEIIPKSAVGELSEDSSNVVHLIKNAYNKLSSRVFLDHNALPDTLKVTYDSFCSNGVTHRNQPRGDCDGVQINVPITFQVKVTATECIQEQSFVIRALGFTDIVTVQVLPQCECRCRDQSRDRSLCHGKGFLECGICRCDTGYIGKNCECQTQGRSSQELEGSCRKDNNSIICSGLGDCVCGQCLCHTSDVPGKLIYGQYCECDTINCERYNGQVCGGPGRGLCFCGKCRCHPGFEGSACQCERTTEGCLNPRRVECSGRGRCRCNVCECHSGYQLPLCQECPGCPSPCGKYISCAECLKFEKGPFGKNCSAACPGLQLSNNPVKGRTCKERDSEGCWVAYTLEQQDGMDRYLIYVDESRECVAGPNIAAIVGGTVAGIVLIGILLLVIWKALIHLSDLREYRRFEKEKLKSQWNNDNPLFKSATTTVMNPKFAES
Summary of the method: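 CFSE-labelled HL-60 cells plus sample added onto confluent ICAM-1-expressing HeLa monolayers with PMA 50 ng/mL; 45 min at 37 °C in CO2 incubator; nonadherent cells washed off, remainder lysed in 1% Triton X-100; fluorescence at ex 496/em 519 nm; anti-ICAM-1 antibody and cytochalasin B positive controls.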

Row | SMILES | MIC [1] [µg/mL] | IC50 (Candida albicans) [µg/mL] | MIC (Candida albicans) [µg/mL] | selectivity ratio [2] | IC50 (Plasmodium falciparum [4]) [µg/mL] | Ratio [7] | IC50 (SK-MEL) [µg/mL] | IC50 (SK-OV-3) [µg/mL] | IC50 (HL-60) [µg/mL] | selectivity ratio [8] | MIC (Cryptococcus neoformans [9]) [µg/mL] | IC50 (Cryptococcus neoformans [9]) [µg/mL] | IC50 (Plasmodium falciparum [10]) [µg/mL] | IC50 (Staphylococcus aureus [3]) | MIC (Staphylococcus aureus [3]) | IC50 (Staphylococcus aureus [5]) | MIC (Staphylococcus aureus [5]) | further results
1 | COc1cnc2c3c(nccc13)C(=O)c1ccccc1-2 | 12.5 (≈ 47.7 µM) | 3 (≈ 11.4 µM) | 20 (≈ 76.3 µM) | > 50 | 0.28 (≈ 1.07 µM) | 0.6 | > 10 | > 10 | 7.2 (≈ 27.5 µM) | > 17 | 3.12 (≈ 11.9 µM) | 0.65 (≈ 2.48 µM) | 0.095 (≈ 0.362 µM) |  |  |  |  | IC50 (Staphylococcus aureus [3]; Staphylococcus aureus, ATCC 33591, 48 h, read-out: IC50): 20 µg/mL (≈ 76.3 µM); MIC (Staphylococcus aureus [5]; Staphylococcus aureus, ATCC 6535, 48 h): 25 µg/mL (≈ 95.3 µM); IC50 (Staphylococcus aureus [5]; Staphylococcus aureus, ATCC 6535, 48 h, read-out: IC50): 15 µg/mL (≈ 57.2 µM); MIC (Cryptococcus neoformans [6]): 0.78 µg/mL (≈ 2.97 µM); IC50 (BT-549; bt-549): Not Active; IC50 (KB; kb): Not Active
2 | COc1c2c3c(ccnc3c3ccccc13)C(=O)C(=O)N2C |  | 9 (≈ 30.8 µM) | 50 (≈ 171 µM) | > 17 | 0.55 (≈ 1.88 µM) |  | 2 (≈ 6.84 µM) | 5 (≈ 17.1 µM) |  | > 8.7 |  | 50 (≈ 171 µM) | 0.28 (≈ 0.958 µM) | Not Active | inactive | Not Active | inactive | IC50 (BT-549; Homo sapiens, BT-549, read-out: IC50): > 10 µg/mL; IC50 (KB; Homo sapiens, KB, read-out: IC50): > 10 µg/mL
3 | C[C@@H]1[C@H](O)[C@@H](C)/C=C/C=C/C=C/C=C/C=C/C=C/C=C/[C@H](O[C@@H]2O[C@H](C)[C@@H](O)[C@H](N)[C@@H]2O)C[C@@H]2O[C@](O)(C[C@@H](O)C[C@@H](O)[C@H](O)CC[C@@H](O)C[C@@H](O)CC(=O)O[C@H]1C)C[C@H](O)[C@H]2C(=O)O [AMPHOTERICIN B] |  | 0.011 (≈ 0.0119 µM) | 0.02 (≈ 0.0216 µM) |  |  |  |  |  |  |  | 0.156 (≈ 0.169 µM) | 0.045 (≈ 0.0487 µM) |  | Not Active | inactive | Not Active | inactive | 
4 | C[C@@H]1CC[C@H]2[C@@H](C)C(=O)O[C@@H]3O[C@@]4(C)CC[C@@H]1[C@]32OO4 [ARTEMISININ] |  |  |  | > 1080 | 0.005 (≈ 0.0177 µM) |  |  |  |  | > 952 |  |  | 0.0044 (≈ 0.0156 µM) |  |  |  |  | IC50 (Plasmodium falciparum [11]): 0.0018 µg/mL (≈ 0.00638 µM); IC50 (Plasmodium falciparum [12]): 0.0005 µg/mL (≈ 0.00177 µM)
5 | C=C1[C@@H](C)[C@H]2[C@H](Cc3ccccc3)NC(=O)[C@]23OC(=O)/C=C/[C@H](O)CCC[C@@H](C)C/C=C/[C@H]3[C@@H]1O [CYTOCHALASIN B] | 0.39 (≈ 0.813 µM) |  |  |  |  | 76.9 |  |  | > 30 |  |  |  |  |  |  |  |  | Ratio IC50 [13]: >120; pIC50 [14]: 6.28
